The values that follow come from ChEMBL document CHEMBL1138071, “Design and synthesis of noncompetitive metabotropic glutamate receptor subtype 5 antagonists” (Bioorg Med Chem Lett, 2006).

pIC50: −log10 of the molar value. Active and inactive are the calls of the source. The calls are words filed in the database; no cut-off is given here.

Assay [1] deals with Metabotropic glutamate receptor 5 (Rattus norvegicus, UniProt P31424). Kind of assay: Inhibition of [3H]MPEP binding to mGluR5 in rat brain membrane. Format: cell membranes. The procedure, abridged:
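Rat brain membranes spun twice at 30,000g for 10 min, resuspended in ice-cold 50 mM Tris–HCl pH 7.0 with 1% BSA. Displacement by 10 drug concentrations run three times. Incubated 2.5 h at 4 °C to steady state, then filtered over PEI-presoaked glass-fibre filters.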

Assay [2] deals with Metabotropic glutamate receptor 5 (Homo sapiens, UniProt P41594). Nature of the assay: Antagonist activity against mGluR5 expressed in CHO cells assessed as inhibition of agonist-induced phosphoinositide hydrolysis. Format: functional, cell-based.
For assay [3], the target named is Metabotropic glutamate receptor 5 (Rattus norvegicus) (UniProt P31424). Nature of the assay: Inhibition of [3H]MPEP binding to mGluR5 in rat brain membrane at 100 uM. It is filed as cell membranes.
Assay [4] shares this target. As to conditions: Brain, Membrane, 10 uM.

Sequence of Metabotropic glutamate receptor 5 (Rattus norvegicus) (P31424 21-1203 limits assumed): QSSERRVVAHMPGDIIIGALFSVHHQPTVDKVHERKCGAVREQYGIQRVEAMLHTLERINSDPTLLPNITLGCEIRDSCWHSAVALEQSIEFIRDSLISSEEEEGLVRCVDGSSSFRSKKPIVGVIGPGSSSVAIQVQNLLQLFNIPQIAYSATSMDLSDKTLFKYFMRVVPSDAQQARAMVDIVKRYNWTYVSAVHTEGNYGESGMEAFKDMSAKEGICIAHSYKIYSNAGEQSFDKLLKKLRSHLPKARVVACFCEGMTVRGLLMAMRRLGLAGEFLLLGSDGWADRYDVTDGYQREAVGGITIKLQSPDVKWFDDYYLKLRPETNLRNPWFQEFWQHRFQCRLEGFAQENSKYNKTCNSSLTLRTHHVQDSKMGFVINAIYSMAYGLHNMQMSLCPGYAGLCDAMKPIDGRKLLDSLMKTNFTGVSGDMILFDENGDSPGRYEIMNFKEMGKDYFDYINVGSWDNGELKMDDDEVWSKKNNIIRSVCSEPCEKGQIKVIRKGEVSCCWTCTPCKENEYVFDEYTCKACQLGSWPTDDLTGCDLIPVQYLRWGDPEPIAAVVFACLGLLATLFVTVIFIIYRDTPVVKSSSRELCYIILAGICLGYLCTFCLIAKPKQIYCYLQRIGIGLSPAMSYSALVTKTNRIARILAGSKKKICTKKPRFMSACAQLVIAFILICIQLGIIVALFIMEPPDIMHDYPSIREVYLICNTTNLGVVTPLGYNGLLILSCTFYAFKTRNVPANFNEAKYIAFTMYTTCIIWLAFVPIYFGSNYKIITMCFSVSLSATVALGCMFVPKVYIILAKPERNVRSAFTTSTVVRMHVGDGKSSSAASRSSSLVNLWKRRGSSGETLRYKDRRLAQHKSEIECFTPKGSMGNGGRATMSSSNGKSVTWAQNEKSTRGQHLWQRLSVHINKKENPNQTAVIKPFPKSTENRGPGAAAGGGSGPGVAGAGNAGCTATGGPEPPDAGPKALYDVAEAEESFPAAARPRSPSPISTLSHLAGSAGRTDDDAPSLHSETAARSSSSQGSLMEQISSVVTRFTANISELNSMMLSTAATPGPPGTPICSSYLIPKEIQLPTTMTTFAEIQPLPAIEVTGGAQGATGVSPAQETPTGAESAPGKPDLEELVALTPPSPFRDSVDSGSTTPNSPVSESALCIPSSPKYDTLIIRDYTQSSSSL
Sequence of Metabotropic glutamate receptor 5 (Homo sapiens, UniProt P41594) (P41594 whole entry): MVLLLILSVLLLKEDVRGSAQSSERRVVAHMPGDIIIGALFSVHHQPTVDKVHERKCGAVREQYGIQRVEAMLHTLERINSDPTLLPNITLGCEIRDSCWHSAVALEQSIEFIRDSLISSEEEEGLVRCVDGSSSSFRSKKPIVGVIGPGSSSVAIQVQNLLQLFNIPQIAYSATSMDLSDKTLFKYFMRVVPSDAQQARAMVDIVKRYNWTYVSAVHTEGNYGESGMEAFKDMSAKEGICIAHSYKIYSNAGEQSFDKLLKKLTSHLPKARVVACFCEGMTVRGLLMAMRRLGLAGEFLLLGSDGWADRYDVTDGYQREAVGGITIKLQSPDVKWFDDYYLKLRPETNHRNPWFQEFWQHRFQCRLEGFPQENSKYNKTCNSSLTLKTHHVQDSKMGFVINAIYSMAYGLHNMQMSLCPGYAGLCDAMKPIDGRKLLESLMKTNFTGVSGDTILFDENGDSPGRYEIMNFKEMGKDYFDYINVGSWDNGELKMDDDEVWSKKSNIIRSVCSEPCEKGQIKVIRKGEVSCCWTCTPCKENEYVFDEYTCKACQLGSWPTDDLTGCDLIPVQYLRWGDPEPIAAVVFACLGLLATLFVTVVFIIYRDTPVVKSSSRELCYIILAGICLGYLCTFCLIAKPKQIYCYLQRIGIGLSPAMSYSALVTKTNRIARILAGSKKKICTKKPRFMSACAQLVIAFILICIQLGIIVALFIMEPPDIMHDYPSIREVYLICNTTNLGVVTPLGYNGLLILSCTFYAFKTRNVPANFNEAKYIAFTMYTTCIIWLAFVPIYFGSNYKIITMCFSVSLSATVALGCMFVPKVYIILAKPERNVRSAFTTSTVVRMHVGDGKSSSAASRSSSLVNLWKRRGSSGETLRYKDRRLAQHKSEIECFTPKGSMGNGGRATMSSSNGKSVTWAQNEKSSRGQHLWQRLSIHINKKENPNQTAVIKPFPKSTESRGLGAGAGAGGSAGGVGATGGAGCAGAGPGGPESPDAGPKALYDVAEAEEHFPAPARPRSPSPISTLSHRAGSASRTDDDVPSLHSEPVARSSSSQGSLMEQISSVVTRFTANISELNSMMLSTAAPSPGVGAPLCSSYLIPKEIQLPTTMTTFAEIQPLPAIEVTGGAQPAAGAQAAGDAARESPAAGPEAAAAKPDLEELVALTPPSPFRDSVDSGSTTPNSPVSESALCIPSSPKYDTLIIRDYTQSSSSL
Sequence of Metabotropic glutamate receptor 5 (Rattus norvegicus, UniProt P31424) (P31424 whole entry): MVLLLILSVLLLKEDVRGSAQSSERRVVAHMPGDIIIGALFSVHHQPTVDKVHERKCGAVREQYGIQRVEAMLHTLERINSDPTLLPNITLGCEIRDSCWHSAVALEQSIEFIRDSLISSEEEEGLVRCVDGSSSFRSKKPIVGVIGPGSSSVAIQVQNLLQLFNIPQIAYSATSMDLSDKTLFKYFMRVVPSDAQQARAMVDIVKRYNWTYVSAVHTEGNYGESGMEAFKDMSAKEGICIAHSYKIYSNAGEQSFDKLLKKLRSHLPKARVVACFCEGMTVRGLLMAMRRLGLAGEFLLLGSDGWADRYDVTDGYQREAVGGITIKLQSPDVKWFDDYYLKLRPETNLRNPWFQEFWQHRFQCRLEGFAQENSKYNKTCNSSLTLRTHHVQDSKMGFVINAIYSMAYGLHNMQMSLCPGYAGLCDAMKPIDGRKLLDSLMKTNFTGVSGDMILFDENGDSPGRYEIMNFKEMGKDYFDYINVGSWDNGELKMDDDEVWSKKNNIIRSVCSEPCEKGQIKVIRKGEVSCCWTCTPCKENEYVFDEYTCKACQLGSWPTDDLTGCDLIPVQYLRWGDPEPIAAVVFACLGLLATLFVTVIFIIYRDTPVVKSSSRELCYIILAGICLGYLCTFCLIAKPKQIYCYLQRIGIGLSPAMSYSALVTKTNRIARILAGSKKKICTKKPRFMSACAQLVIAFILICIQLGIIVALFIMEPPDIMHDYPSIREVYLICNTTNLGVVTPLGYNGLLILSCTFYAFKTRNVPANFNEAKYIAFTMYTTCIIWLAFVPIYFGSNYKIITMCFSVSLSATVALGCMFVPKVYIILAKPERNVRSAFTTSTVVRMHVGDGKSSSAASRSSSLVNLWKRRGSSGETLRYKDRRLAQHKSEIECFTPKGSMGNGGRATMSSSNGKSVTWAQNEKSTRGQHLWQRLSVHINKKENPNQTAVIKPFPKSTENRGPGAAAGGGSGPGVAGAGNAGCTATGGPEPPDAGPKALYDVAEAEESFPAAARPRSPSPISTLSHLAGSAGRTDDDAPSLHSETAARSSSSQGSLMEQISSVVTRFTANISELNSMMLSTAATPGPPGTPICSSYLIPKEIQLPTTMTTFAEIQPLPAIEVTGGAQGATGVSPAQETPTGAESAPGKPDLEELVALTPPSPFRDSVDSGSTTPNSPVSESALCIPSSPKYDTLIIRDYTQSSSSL

One may read the pIC50 as −log10 of the IC50, conventionally taken in molar units. In the case of `Cc1csc(NC(=O)c2cccc(Cl)c2)n1`, the negative logarithm of the IC50 (pIC50) is 5.26 in assay [1] and 4.82 in assay [2]. In turn, `O=C(Nc1ccccn1)c1ccccc1` gave a pIC50 in assay [1] of 4.02. In general, inhibition refers to how much of the control response was suppressed. Higher therefore signals strong suppression. Compound `Cc1cccc(NC(=O)C2CCCN(Cc3cccc(Cl)c3)C2)n1` (centres undefined) registered an inhibition in assay [3] of 31%.

On to `Cc1cccc(NC(=O)c2cccc(Br)c2)n1`, for which the pIC50 in assay [1] is 6.19; in assay [2], 5.26. With `Cc1cccc(NC(=O)c2cccc(OCCc3ccccc3)c2)n1`, in assay [1], the negative-log IC50 (pIC50) is 4.63.

Take `Cc1cccc(NC(=O)c2cccc(I)c2)n1`: the negative logarithm of the IC50 (pIC50) was 5.97 in assay [1] and 4.97 in assay [2]. For `Cc1ccc(S(=O)(=O)N2CCCC(C(=O)Nc3cccc(C)n3)C2)cc1` (centres undefined), in assay [3], the inhibition was found to be 31%. In the case of `COc1cccc(C(=O)Nc2nc(C)cs2)c1`, the pIC50 in assay [1] was 5.04.

`Cc1ccc(O)c(/N=N/c2ccccc2)n1` gave a pIC50 in assay [1] of 5.93.

Turning to `Cc1cccc(NC(=O)c2cccc(-c3ccccc3)c2)n1`, the pIC50 in assay [1] was 5.14; in assay [2], 4.74.

In the case of `Cc1csc(NC(=O)c2cccnc2)n1`, the result in assay [3] was inactive. `Cc1cccc(NC(=O)c2cccc(OCc3ccccc3)c2)n1` gave a pIC50 in assay [1] of 4.48. Take `Cc1cccc(NC(=O)c2cccnc2)n1`: in assay [3], the outcome was inactive.

With `Cc1cccc(CNc2ccccc2)n1`, the outcome in assay [3] was inactive. With `Cc1cccc(NC(=O)c2cccc(C#N)c2)n1`, the pIC50 in assay [1] is 6.48; in assay [2], 5.27. On the same counts, the results for `Cc1cccc(C(=O)Nc2cccc(C)n2)c1` are 5.74 and 5.23. `Cc1cccc(NC(=O)C2CCCN(Cc3ccccc3)C2)n1` (centres undefined) returned an inhibition in assay [3] of 14%. Take `O=C(Nc1cccc(Cl)n1)c1cccc(Cl)c1`: the negative logarithm of the IC50 (pIC50) in assay [1] is 5.82; in assay [2] it was 4.90. With `Cc1cccc(NC(=O)c2ccccc2)n1`, the pIC50 in assay [1] was 4.46. For the compound `Cc1cccc(NC(=O)c2cccc(S(C)(=O)=O)c2)n1`, the result in assay [3] was inactive. Turning to `Cc1cccc(NC(=O)c2cccc(Cl)c2)n1`, the inhibition in assay [4] is 66%. In assay [1], this compound gave a pIC50 of 5.76.

For `COc1cccc(C(=O)Nc2cccc(C)n2)c1`, the pIC50 in assay [1] is 5.01; in assay [2], 4.34. As for `Cc1ccc(S(=O)(=O)Nc2cccc(C)n2)cc1`, in assay [3], the result was inactive. In assay [1], `Cc1cccc(NC(=O)c2cccc(OS(C)(=O)=O)c2)n1` had a pIC50 of 4.08. On to `Cc1cccc(NC(=O)c2cccc(C(F)(F)F)c2)n1`, for which the pIC50 in assay [1] is 4.73. For `Cc1cccc(NC(=O)C2CCCN(C)C2)n1` (centres undefined), the outcome in assay [3] was inactive. The same measure, in the same setting: the same measure for `Cc1cccc(NC(=O)c2ccc3ccccc3c2)n1`: “inactive”. For the compound `Cc1cccc(NC(=O)c2ccccc2Cl)n1`, the result in assay [3] was inactive. As to `Cc1cccc(NC(=O)c2cccc(/C=C/c3ccccc3)c2)n1`, in assay [3], the outcome was inactive. As for `Cc1cccc(NC(=O)c2ccc(Cl)cc2)n1`, in assay [3], the outcome was inactive. In the case of `Cc1cccc(/C=C/c2ccccc2)n1`, the negative logarithm of the IC50 (pIC50) in assay [1] was 5.97. `Cc1cccc(NCc2ccccc2)n1`: the outcome in assay [3] was inactive.

For `Cc1csc(NC(=O)c2ccccc2)n1`, the pIC50 in assay [1] was 4.19. In turn, `Cc1cccc(NC(=O)c2cccc(Oc3ccccc3)c2)n1` had a pIC50 in assay [1] of 4.24.

Compound `Cc1cccc(NC(=O)c2cccc3ccccc23)n1` showed a pIC50 in assay [1] of 4.20.
